Peptide text beside a SMILES is read from it.
How the values were obtained:
[1] = target: Delta-type opioid receptor (Mus musculus, UniProt P32300); experiment: Inhibitory concentration against delta opioid receptor in mouse vas deferens assay; format: tissue-based
Method in brief: (§1)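 Electrically stimulated tissue in Krebs bicarbonate, 37 °C, 95% O2/5% CO2, 0.1 Hz, supramaximal voltage. MVD used male ICR mouse vas deferens, Mg-free buffer, 0.5 g tension, 2.0 ms pulses. GPI used male Hartley guinea pig ileum myenteric plexus strips, 1 g tension, 0.4 ms pulses. Cumulative agonist doses, 3 min each. IC50 from Hill fit to mean inhibition data, 2–4 tissues.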

Mu-type opioid receptor [2] = target: T1, Mu-type opioid receptor (Cavia porcellus, UniProt P97266); experiment: Displacement of [3H]DAMGO from mu opioid receptor of guinea pig brain membrane
Mu-type opioid receptor [3] = target: T1, Mu-type opioid receptor; experiment: Inhibitory concentration of compound against mu opioid receptor in guinea pig ileum assay; format: tissue-based; method in brief: as §1
[4] = target: Opioid receptors; mu & delta (UniProt P41143+P35372); experiment: Ratio of IC50 against mu opioid to IC50 against delta opioid receptor; method in brief: as §1
Sequence of Opioid receptors; mu & delta (P35372 whole entry, looked up): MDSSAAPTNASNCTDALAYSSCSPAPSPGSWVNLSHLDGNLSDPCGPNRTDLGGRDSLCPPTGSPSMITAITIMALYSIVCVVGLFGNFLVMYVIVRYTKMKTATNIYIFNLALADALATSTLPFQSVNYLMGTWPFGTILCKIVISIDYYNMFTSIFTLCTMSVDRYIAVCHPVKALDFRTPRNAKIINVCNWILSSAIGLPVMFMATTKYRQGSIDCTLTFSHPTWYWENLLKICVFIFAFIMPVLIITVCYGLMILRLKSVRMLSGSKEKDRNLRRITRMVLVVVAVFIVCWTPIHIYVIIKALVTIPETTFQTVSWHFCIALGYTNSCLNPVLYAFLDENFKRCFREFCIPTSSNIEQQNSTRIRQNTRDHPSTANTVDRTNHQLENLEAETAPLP
Sequence of Opioid receptors; mu & delta (P41143 whole entry, looked up): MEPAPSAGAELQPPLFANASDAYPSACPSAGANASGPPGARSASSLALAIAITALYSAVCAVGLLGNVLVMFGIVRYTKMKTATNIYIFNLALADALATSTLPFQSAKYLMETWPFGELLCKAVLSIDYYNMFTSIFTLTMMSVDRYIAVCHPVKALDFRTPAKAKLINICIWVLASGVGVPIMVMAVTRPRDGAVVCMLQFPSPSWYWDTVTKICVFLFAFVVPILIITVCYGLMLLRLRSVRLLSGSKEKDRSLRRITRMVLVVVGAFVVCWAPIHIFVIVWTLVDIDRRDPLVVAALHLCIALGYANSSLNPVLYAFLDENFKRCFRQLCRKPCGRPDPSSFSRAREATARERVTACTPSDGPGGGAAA

T1 sequence (P97266 whole entry): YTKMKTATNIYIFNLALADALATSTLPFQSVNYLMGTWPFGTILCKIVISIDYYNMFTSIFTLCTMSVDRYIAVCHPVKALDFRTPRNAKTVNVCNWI
Sequence of Delta-type opioid receptor (P32300 whole entry): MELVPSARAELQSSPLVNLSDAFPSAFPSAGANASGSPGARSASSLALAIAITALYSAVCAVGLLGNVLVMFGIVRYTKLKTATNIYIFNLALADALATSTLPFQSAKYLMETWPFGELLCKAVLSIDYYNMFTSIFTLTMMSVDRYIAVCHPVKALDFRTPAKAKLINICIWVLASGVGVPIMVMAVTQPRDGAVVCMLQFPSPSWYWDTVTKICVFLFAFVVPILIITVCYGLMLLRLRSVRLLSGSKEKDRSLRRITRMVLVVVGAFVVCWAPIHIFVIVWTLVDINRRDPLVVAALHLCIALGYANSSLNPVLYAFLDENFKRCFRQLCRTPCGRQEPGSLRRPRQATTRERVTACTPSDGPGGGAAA

SMILES	IC50 [1]	Ki (Mu-type opioid receptor [2])	IC50 (Mu-type opioid receptor [3])	Ratio [4]
CC1(C)SSC[C@H](NC(=O)[C@@H](N)Cc2ccc(O)cc2)C(=O)N[C@@H](Cc2ccccc2)C(=O)N[C@@H]1C(=O)O	4.2 nM			
CC1(C)SSC[C@H](NC(=O)[C@]2(N)CCc3cc(O)ccc3C2)C(=O)N[C@@H](Cc2ccccc2)C(=O)N[C@@H]1C(=O)O	110 nM	230 nM	1800 nM	16
CC1(C)SSC[C@H](NC(=O)[C@H]2NCC[C@@H]2c2ccc(O)cc2)C(=O)N[C@@H](Cc2ccccc2)C(=O)N[C@@H]1C(=O)O	1.6 nM	110 nM	770 nM	480
CC1(C)SSC[C@H](NC(=O)[C@@](C)(N)Cc2ccc(O)cc2)C(=O)N[C@@H](Cc2ccccc2)C(=O)N[C@@H]1C(=O)O (HELM PEPTIDE1{[C[C@](N)(Cc1ccc(O)cc1)C(=O)[*:2]].C.F.[Pen]}$PEPTIDE1,PEPTIDE1,2:R3-4:R3$$$V2.0)		> 10000 nM		
CC1(C)SSC[C@H](NC(=O)[C@@H]2Cc3ccc(O)cc3CN2)C(=O)N[C@@H](Cc2ccccc2)C(=O)N[C@@H]1C(=O)O (HELM PEPTIDE1{[O=C([C@@H]1Cc2ccc(O)cc2CN1)[*:2]].C.F.[Pen]}$PEPTIDE1,PEPTIDE1,2:R3-4:R3$$$V2.0)		> 10000 nM		
CC1(C)SSC[C@H](NC(=O)C2NCC[C@@H]2c2ccc(O)cc2)C(=O)N[C@@H](Cc2ccccc2)C(=O)N[C@@H]1C(=O)O (single isomer, unassigned)		10000 nM		
CC1(C)SSC[C@H](NC(=O)[C@H]2NCC[C@H]2c2ccc(O)cc2)C(=O)N[C@@H](Cc2ccccc2)C(=O)N[C@@H]1C(=O)O	75 nM	720 nM	12000 nM	160
CC1(C)SSC[C@H](NC(=O)[C@@]2(N)Cc3ccc(O)cc3C2)C(=O)N[C@@H](Cc2ccccc2)C(=O)N[C@@H]1C(=O)O	340 nM	840 nM	> 10000 nM	> 29
CC1(C)SSC[C@H](NC(=O)C2(N)CCc3cc(O)ccc3C2)C(=O)N[C@@H](Cc2ccccc2)C(=O)N[C@@H]1C(=O)O (single isomer, unassigned)	340 nM	310 nM	4300 nM	13
CC1(C)SSC[C@H](NC(=O)C2(N)Cc3ccc(O)cc3C2)C(=O)N[C@@H](Cc2ccccc2)C(=O)N[C@@H]1C(=O)O (single isomer, unassigned)		> 10000 nM		
CC1(C)SSC[C@H](NC(=O)C2NCC[C@H]2c2ccc(O)cc2)C(=O)N[C@@H](Cc2ccccc2)C(=O)N[C@@H]1C(=O)O (single isomer, unassigned)		4440 nM		

Source: ChEMBL document CHEMBL1127294, “Development of a model for the delta opioid receptor pharmacophore. 1. Conformationally restricted Tyr1 replacements in the cyclic delta receptor selective tetrapeptide Tyr-c[D-Cys-Phe-D-Pen]OH (JOM-13)” (J Med Chem, 1994)
